Data on 81 compounds can be found in ChEMBL document CHEMBL1122169, “Inhibition of rat hepatic microsomal aminopyrine N-demethylase activity by benzimidazole derivatives. Quantitative structure-activity relationships” (J Med Chem, 1982).

As usually defined, the logP is the decadic logarithm of the partition coefficient of the neutral form, usually between octanol and water. Higher therefore signals a more lipophilic compound.

The nature of series [1]: Partition coefficient (logP). The series is classed as physicochemical. Particulars: octanol/water.
For another series, the target named is T1, Cytochrome P450 2B1 (Rattus norvegicus, UniProt P00176).
T1 sequence (P00176 whole entry): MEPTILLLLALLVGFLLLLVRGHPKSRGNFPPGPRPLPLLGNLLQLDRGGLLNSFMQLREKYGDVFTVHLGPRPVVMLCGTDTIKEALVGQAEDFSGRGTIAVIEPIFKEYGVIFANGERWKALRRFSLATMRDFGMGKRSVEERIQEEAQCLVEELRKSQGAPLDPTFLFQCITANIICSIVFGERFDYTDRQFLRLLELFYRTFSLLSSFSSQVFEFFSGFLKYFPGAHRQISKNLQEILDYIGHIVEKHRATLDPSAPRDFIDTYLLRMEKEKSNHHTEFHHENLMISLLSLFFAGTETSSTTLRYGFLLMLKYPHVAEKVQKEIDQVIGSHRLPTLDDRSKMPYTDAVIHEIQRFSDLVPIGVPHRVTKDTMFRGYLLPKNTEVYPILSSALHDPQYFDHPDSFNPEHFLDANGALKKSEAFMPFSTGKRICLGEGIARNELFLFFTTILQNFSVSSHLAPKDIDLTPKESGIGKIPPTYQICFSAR
Nature of the series: Inhibitory potency to aminopyrine N-demethylase activity (P450) in hepatic microsomes from phenobarbitone-induced rats. The series is classed as ADME, Liver. Particulars: read-out: pI50 (converted). Put shortly:
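Microsomes (105000g pellet) from livers of male Wistar rats (100–150 g) given phenobarbitone ip on consecutive days. A 3.0 mL mix in 0.1 M K phosphate, pH 7.4, held aminopyrine 1.61 μmol, NADPH-generating system, semicarbazide and 5.6 mg protein, run 15 min. Formaldehyde was read by Nash/Hantzsch. Inhibitor went in DMSO or 0.07 M HCl, with solvent in controls. I50 came from seven concentrations.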

In series [1], `c1ccc2c(Cc3nc4ccccc4[nH]3)cccc2c1` yielded a logP of 4.8. In addition, the IC50 at Cytochrome P450 2B1 is 25.1 µM.
Turning to `CC(C)c1nc2ccccc2[nH]1`, the logP in series [1] turned out to be 2.41.
The compound `CCCc1nc2ccccc2[nH]1` displayed a logP in series [1] of 2.43.
For the compound `Clc1ccc(Cc2nc3ccccc3[nH]2)c(Cl)c1`, in series [1], the logP turned out to be 5.32. The IC50 on Cytochrome P450 2B1 is 15.1 µM.
`Cc1ccc2[nH]cnc2c1` returned a logP in series [1] of 1.89.
On to `Cc1nc2ccccc2[nH]1`, for which the log partition coefficient (logP) in series [1] came to 1.43.
Consider `CCc1nc2ccc(C)cc2[nH]1`, for which the logP in series [1] came to 2.44.
Regarding `Clc1ccc(OCc2nc3ccccc3[nH]2)cc1`, the log partition coefficient (logP) in series [1] was 3.59. In addition, on Cytochrome P450 2B1, the IC50 was 25.1 µM.
Compound `CCCCCCCc1nc2cc(C)c(C)cc2[nH]1` came in with a logP in series [1] of 5.4. For the same compound, the IC50 on Cytochrome P450 2B1 was 44.7 µM.
Compound `CCCCCCCc1nc2ccccc2[nH]1` yielded a logP in series [1] of 4.43.
Turning to `Cc1cccc(Cc2nc3ccccc3[nH]2)c1C`, the logP in series [1] turned out to be 5.23. Also, the IC50 at Cytochrome P450 2B1 is 53.7 µM.
In series [1], `CCCCCCCc1nc2cc(C)ccc2[nH]1` showed a logP of 4.94. Also, the IC50 at Cytochrome P450 2B1 was 41.7 µM.
Compound `Cc1cc(OCc2nc3ccccc3[nH]2)cc(C)c1Cl` came in with a lipophilicity (logP) in series [1] of 4.43. Also, on Cytochrome P450 2B1, the IC50 was 30.2 µM.
For `CCCc1nc2cc(C)c(C)cc2[nH]1`, in series [1], the logP was determined as 3.4.
`Cc1nc2cc(Cl)ccc2[nH]1` had a logP in series [1] of 2.43.
Compound `OC(c1ccccc1)c1nc2ccccc2[nH]1` (stereo not given) yielded a logP in series [1] of 1.47.
On the same count and under the same terms, to `CCCCC(=O)Nc1ccc2nc(C)[nH]c2c1` belongs 2.11.
In series [1], `CCc1nc2cc(C)c(C)cc2[nH]1` gave a logP of 2.9.
Take `Clc1ccc2[nH]cnc2c1`: the logP in series [1] is 2.38.
Regarding `Cc1ccc(OCc2nc3ccccc3[nH]2)cc1C`, in series [1], the logP was determined as 3.4. Besides, at Cytochrome P450 2B1, the IC50 was 25.7 µM.
Take `c1ccc(CCCCc2nc3ccccc3[nH]2)cc1`: the logP in series [1] was found to be 4.96. Besides, the IC50 on Cytochrome P450 2B1 is 15.1 µM.
`Cc1nc2c(C)c(C)ccc2[nH]1`: the logP in series [1] was determined as 2.36.
As for `Cc1nc2cc(NC(=O)c3ccccc3)ccc2[nH]1`, in series [1], the logP turned out to be 3.19.
Regarding `Cc1ccc2nc(C)[nH]c2c1`, the logP in series [1] worked out at 1.94.
On to `CCOc1ccc2[nH]c(C)nc2c1`, for which the log partition coefficient (logP) in series [1] is 1.93. In addition, the IC50 on Cytochrome P450 2B1 was 56.2 µM.
Regarding `Cc1nc2c([N+](=O)[O-])cc(Cl)cc2[nH]1`, the logP in series [1] was 3.06. Further, on Cytochrome P450 2B1, the IC50 is 100 µM.
The like results for `c1ccc2c(c1)c1c(c3ccccc32)=NCN=1` were, in that order, 4.06 and 30.2 µM.
In series [1], `Fc1ccc2[nH]cnc2c1` yielded a logP of 2.03.
`Clc1ccccc1OCc1nc2ccccc2[nH]1`: in series [1], the logP worked out at 3.33. The IC50 on Cytochrome P450 2B1 is 26.9 µM.
Turning to `c1cncc(-c2nc3ccccc3[nH]2)c1`, the logP in series [1] is 1.7.
In series [1], `O=[N+]([O-])c1cc(Cl)cc2[nH]cnc12` registered a logP of 3.01.
In series [1], `Clc1cccc(OCc2nc3ccccc3[nH]2)c1Cl` gave a log partition coefficient (logP) of 4.26. The IC50 at Cytochrome P450 2B1 is 28.2 µM.
Turning to `CCCCCc1nc2ccccc2[nH]1`, the logP in series [1] is 3.43.
For `CC(=O)Nc1ccc2nc(C)[nH]c2c1`, the logP in series [1] was 0.61.
With `Brc1ccccc1OCc1nc2ccccc2[nH]1`, the logP in series [1] was determined as 3.51. Moreover, the IC50 at Cytochrome P450 2B1 was 12 µM.
The matching figures for `c1ccc(CCc2nc3ccccc3[nH]2)cc1`: 3.96 and 38.9 µM.
The like results for `CCCCc1nc2cc(C)c(C)cc2[nH]1` were, in that order, 3.9 and 55 µM.
On to `ClCc1nc2ccccc2[nH]1`, for which, in series [1], the logP is 1.15.
`CCOc1ccc2[nH]cnc2c1` returned a logP in series [1] of 1.88. In addition, on Cytochrome P450 2B1, the IC50 is 67.6 µM.
As for `CCCCCCCCCCCc1nc2ccccc2[nH]1`, in series [1], the logP was found to be 6.43.
`c1ccc(OCc2nc3ccccc3[nH]2)cc1` returned a logP in series [1] of 2.66. Besides, on Cytochrome P450 2B1, the IC50 was 69.2 µM.
Turning to `c1ccc(-c2nc3ccccc3[nH]2)cc1`, the logP in series [1] came to 2.87. In addition, the IC50 at Cytochrome P450 2B1 was 55 µM.
Compound `O=[N+]([O-])c1ccc2[nH]cnc2c1` yielded a logP in series [1] of 1.64.
Still for that read-out and setting: then `c1ccc2[nH]c(C3CC3)nc2c1`, with 2.02.
`c1ccc(CCCc2nc3ccccc3[nH]2)cc1` returned a logP in series [1] of 4.46. Moreover, at Cytochrome P450 2B1, the IC50 is 19.1 µM.
`O=[N+]([O-])c1cccc2[nH]cnc12` displayed a logP in series [1] of 2.01.
For the compound `c1ccc2c3c(ccc2c1)=NCN=3`, the lipophilicity (logP) in series [1] came out at 2.72. For the same compound, on Cytochrome P450 2B1, the IC50 is 53.7 µM.
`O=C(c1ccccc1)c1ccc2[nH]cnc2c1`: the logP in series [1] came out at 2.43. Further, the IC50 at Cytochrome P450 2B1 was 20 µM.
The compound `Clc1cc(Cl)c2[nH]cnc2c1` came in with a logP in series [1] of 3.26. Moreover, on Cytochrome P450 2B1, the IC50 is 53.7 µM.
With `O=C(Nc1cc(Cl)cc2nc[nH]c12)c1ccccc1`, the logP in series [1] turned out to be 2.68. The IC50 on Cytochrome P450 2B1 was 26.9 µM.
In series [1], `Cc1ccc(OCc2nc3ccccc3[nH]2)cc1` registered a logP of 3.12. The IC50 at Cytochrome P450 2B1 is 44.7 µM.
As for `Cc1nc2ccc([N+](=O)[O-])cc2[nH]1`, in series [1], the logP came to 1.69.
As for `c1ccc(Cc2nc3ccccc3[nH]2)cc1` [BENDAZOL], the logP in series [1] turned out to be 3.46. In addition, the IC50 on Cytochrome P450 2B1 was 91.2 µM.
On to `Cc1cccc2[nH]cnc12`, for which the logP in series [1] is 1.86.
In the case of `CCCCCCCCc1nc2ccccc2[nH]1`, the logP in series [1] amounted to 4.93. Besides, at Cytochrome P450 2B1, the IC50 is 28.8 µM.
As to `CCCCCCc1nc2ccccc2[nH]1`, in series [1], the logP was 3.93. Besides, at Cytochrome P450 2B1, the IC50 is 32.4 µM.
On to `CCCCc1nc2ccccc2[nH]1`, for which, in series [1], the logP came out at 2.93.
As for `Cc1cc(C)cc(OCc2nc3ccccc3[nH]2)c1`, in series [1], the logP amounted to 3.5. The IC50 on Cytochrome P450 2B1 is 25.7 µM.
In turn, `Cc1nc2cc(C)c(C)cc2[nH]1` yielded a logP in series [1] of 2.4.
`Brc1ccc(OCc2nc3ccccc3[nH]2)cc1`: in series [1], the logP was 3.77. At Cytochrome P450 2B1, the IC50 is 21.9 µM.
The compound `c1ccc(OCCc2nc3ccccc3[nH]2)cc1` came in with a lipophilicity (logP) in series [1] of 3.16. For the same compound, the IC50 on Cytochrome P450 2B1 was 25.1 µM.
Compound `CCc1ccc(OCc2nc3ccccc3[nH]2)cc1` displayed a logP in series [1] of 3.59. Moreover, at Cytochrome P450 2B1, the IC50 is 67.6 µM.
Regarding `CCc1nc2ccccc2[nH]1`, the logP in series [1] stood at 1.93.
Consider `Brc1cccc(Br)c1OCc1nc2ccccc2[nH]1`, for which the logP in series [1] came to 4.42. In addition, the IC50 at Cytochrome P450 2B1 is 11 µM.
With `Cc1nc2cc(Cl)cc(Cl)c2[nH]1`, in series [1], the logP was 3.31. In addition, the IC50 at Cytochrome P450 2B1 is 100 µM.
`CC(C)(C)c1nc2ccccc2[nH]1`: the logP in series [1] is 2.86.
As to `c1ccc(-c2nc3ccccc3[nH]2)nc1`, the logP in series [1] stood at 2.38. Further, the IC50 on Cytochrome P450 2B1 is 64.6 µM.
In the case of `CC(=O)Nc1cc(Cl)cc2[nH]c(C)nc12`, in series [1], the log partition coefficient (logP) was 1.27.
For the compound `FC(F)(F)c1nc2ccccc2[nH]1`, in series [1], the logP was determined as 2.39.
Take `Cc1cccc(OCc2nc3ccccc3[nH]2)c1`: the logP in series [1] was found to be 3.14. In addition, the IC50 at Cytochrome P450 2B1 is 28.8 µM.
Turning to `c1ccc2[nH]c(C3CCCCC3)nc2c1`, the logP in series [1] was determined as 3.39. On Cytochrome P450 2B1, the IC50 is 91.2 µM.
The like results for `Cc1nc2cc(Cl)c(Cl)cc2[nH]1` were, in that order, 3.22 and 81.3 µM.
On to `CCCCCCCCCCCCCc1nc2ccccc2[nH]1`, for which the logP in series [1] came out at 7.43. Also, the IC50 at Cytochrome P450 2B1 is 22.9 µM.
The matching figures for `Clc1cc2nc[nH]c2cc1Cl`: 3.17 and 81.3 µM.
Compound `CCCCCc1nc2cc(NC(C)=O)ccc2[nH]1` came in with a log partition coefficient (logP) in series [1] of 2.61.
On to `Clc1cccc(Cc2nc3ccccc3[nH]2)c1`, for which the logP in series [1] came to 4.44. The IC50 at Cytochrome P450 2B1 was 22.9 µM.
With `c1ccc2[nH]cnc2c1` [BENZIMIDAZOLE], in series [1], the log partition coefficient (logP) was determined as 1.38.
In the case of `Brc1ccc(OCc2nc3ccccc3[nH]2)c(Br)c1`, in series [1], the logP came to 4.52. On Cytochrome P450 2B1, the IC50 was 11 µM.
Regarding `c1ccc2cc(Cc3nc4ccccc4[nH]3)ccc2c1`, the logP in series [1] amounted to 4.79. The IC50 at Cytochrome P450 2B1 is 18.2 µM.
For `CC(C)Cc1nc2ccccc2[nH]1`, in series [1], the logP was 2.91.
`NCc1nc2ccccc2[nH]1` displayed a lipophilicity (logP) in series [1] of -0.06.
